Experimental data collected from several papers.
Lines come from different studies, so protocols differ.
Cell line: Vero
Effect on: cell growth or viability

Structure (SMILES)	method	time	CC50
FC(F)(F)c1cccc(Nc2nc(NCCOc3ccccc3)nc3[nH]cnc23)c1	ATP luminescence	–	> 200 µM
COc1ccc(C[C@H](NC(=O)[C@H](C)NC(=O)CN2CCOCC2)C(=O)N[C@@H](Cc2ccccc2)C(=O)C(=O)Nc2ccccc2)cc1	ATP luminescence	48 h	71.1 µM
CC(C)(C)NC(=O)N[C@H](C(=O)N1C[C@H]2[C@@H]([C@H]1C(=O)NC(CC1CCC1)C(=O)C(N)=O)C2(C)C)C(C)(C)C (stereo partly drawn)	neutral red	48 h	> 100 µM
COc1cc2ncnc(Nc3ccc(F)c(Cl)c3)c2cc1OCCCN1CCOCC1	resazurin	–	> 60 µM
COC(=O)N[C@H](C(=O)N1C[C@@H](n2cc(C(=O)OC)nn2)C[C@H]1c1ncc(-c2ccc(-c3ccc(-c4cnc([C@@H]5C[C@H](n6cc(C(=O)OC)nn6)CN5C(=O)[C@@H](NC(=O)OC)C(C)C)[nH]4)cc3)cc2)[nH]1)C(C)C	–	–	> 100 µM
CCC(CC)COC(=O)[C@H](C)N[P@](=O)(OC[C@H]1O[C@@](C#N)(c2ccc3c(N)ncnn23)[C@H](O)[C@@H]1O)Oc1ccccc1	–	–	> 13 µM
CCOC(=O)c1c(NCc2ccc(SC)cc2)c2cccc(C)c2[nH]c1=O	MTS	48 h	> 100 µM
CCN(CC)CCNC(=O)c1c(C)[nH]c(/C=C2\C(=O)Nc3ccc(F)cc32)c1C	resazurin	–	25 µM
CC(C)(C)[C@H](NS(=O)(=O)C(F)(F)F)C(=O)N1[C@@H]2CC[C@@H](C2)[C@H]1C(=O)N[C@@H](C[C@@H]1CCNC1=O)C(=O)c1nc2ccccc2s1	–	48 h	> 50 µM
CC(C)C[C@H](NC(=O)OCc1ccccc1)C(=O)N[C@@H](CC(C)C)C(=O)N[C@@H](CC(C)C)C(=O)C(=O)Nc1ccccc1	ATP luminescence	48 h	16 µM
Clc1ccc(C(Cn2ccnc2)OCc2csc3c(Cl)cccc23)c(Cl)c1 (stereo not drawn)	WST-1	18 h	~21.2 µM
C#Cc1cccc(Nc2ncnc3cc(OCCOC)c(OCCOC)cc23)c1	resazurin	–	> 60 µM
O=C(NCc1ccc(F)cc1)c1cccc(Nc2ccc(-c3ccccc3)nn2)c1	MTS	48 h	> 100 µM
COC(=O)N[C@H](C(=O)N1C[C@H](n2cc(-c3ccccc3)nn2)C[C@H]1c1ncc(-c2ccc(-c3ccc(-c4cnc([C@@H]5C[C@@H](n6cc(-c7ccccc7)nn6)CN5C(=O)[C@@H](NC(=O)OC)C(C)C)[nH]4)cc3)cc2)[nH]1)C(C)C	–	–	> 100 µM
C=C(c1ccc(C(=O)O)cc1)c1cc2c(cc1C)C(C)(C)CCC2(C)C	WST-1	18 h	> 40 µM
